According to article PMC9583317 (ACS Omega, 2022):
Numbered stars: 1 amine (or outer) side, 2 acyl side, 3 side chain; on linkers, the order of the positions; unused ones are H or OH. Square brackets hold non-standard residues; d marks the D form. Peptide text beside a SMILES is read from it. X1 = O=C(C(=Cc1ccccc1)N[*:1])[*:2]

Assays:
[1] = biological target: Proteinase K (Parengyodontium album, UniProt P06873); experiment: Proteolytic stability with proteinase K; format: in vitro ADME; conditions: 6 h, room temperature
Method in brief: (§1)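 Self-assembled peptide nanoparticles were exposed to proteinase K or trypsin for 6 h at room temperature with constant low-rpm stirring. Degradation was assessed by reverse-phase HPLC on a C-18 column. Morphological change of enzyme-treated particles was imaged by TEM.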

[2] = system: Red blood cells (RBCs); experiment: In vitro hemolysis; format: cell-based; conditions: human RBC suspension, 39 to 773 μM, 37 °C, 3 h, absorbance 540 nm
Method in brief: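 Human blood collected in 10% citrate-phosphate-dextrose. RBCs pelleted at 1500g, 10 min, 25 °C, and washed 3–5 times in PBS. A 10% (v/v) packed-RBC suspension was mixed 1:1 with peptide nanoparticles (39–773 μM) or the siRNA nanocomplex (70–280 nM). Incubated 3 h at 37 °C, then re-spun. Released hemoglobin read in supernatant at 540 nm. PBS and 0.2% Triton X-100 served as controls.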

[3] = system: trypsin; experiment: Proteolytic stability with trypsin; format: in vitro ADME; conditions: 6 h, room temperature
Method in brief: as §1

[4] = ref [31]; cited from earlier work

Proteinase K, sequence (P06873 106-384): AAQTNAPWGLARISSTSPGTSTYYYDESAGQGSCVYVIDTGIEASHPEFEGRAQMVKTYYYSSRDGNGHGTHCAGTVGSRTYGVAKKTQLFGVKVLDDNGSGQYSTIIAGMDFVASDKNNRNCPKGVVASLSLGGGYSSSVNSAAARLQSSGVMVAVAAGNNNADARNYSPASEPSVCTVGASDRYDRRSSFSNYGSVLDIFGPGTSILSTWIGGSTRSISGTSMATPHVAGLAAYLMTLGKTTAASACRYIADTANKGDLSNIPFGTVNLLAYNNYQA

Molecule	morphological change after proteinase K (TEM) [1]	hemolysis [2]	stability to trypsin compared with natural analogue RFRGD ([3]; RP-HPLC C-18, RFRGD NPs in PBS (Fig S2b))	morphological change after trypsin (TEM) ([3]; TEM)	proteolytic stability to trypsin (RP-HPLC) ([3]; constant stirring, RP-HPLC C-18)	size of nanospheres [4]
N=C(N)NCCC[C@H](NC(=O)C(=Cc1ccccc1)NC(=O)[C@@H](N)CCCNC(=N)N)C(=O)NCC(=O)N[C@@H](CC(=O)O)C(N)=O [RΔFRGD] (H-R[X1]RGD-NH2)	no changes in morphological structures	less than 5%	significantly more stable	no changes in morphological structures	observable degradation	
arginine-α,β-dehydrophenylalanine [RΔF]						60–80 nm
